Source: PubChem BioAssay
PvdQ inh: P. aeruginosa PvdQ acylase inhibitors, primary screen, biochemical, fluorescence, plate reader and imaging, single point; PvdQ acylase [Pseudomonas aeruginosa LESB58]; purified PvdQ acylase; inhibition, % at 10 µM; hit rate 0.063% among 340,000; in the data active = inhibition above about 30%, passing the limit was not always enough;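 also: 0% = vehicle neutral wells and 100% = reference inhibitor wells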
IMP-1 inh-1: IMP-1 metallo-beta-lactamase inhibitors, primary screen, biochemical, epi-absorbance readout, Pseudomonas aeruginosa enzyme; metallo-beta-lactamase IMP-1 (Pseudomonas aeruginosa); purified IMP-1, nitrocefin hydrolysis, epi-absorbance fluorescence; inhibition, % at 5.6 µM; hit rate 0.45% among 290,000; AID 1556, 2009;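 active = inhibition above the mean plus 3 SD of all compounds in the same screening run, cut at about 4.5% in these data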;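 also: 0% = IMP-1 with DMSO and 100% = DMSO wells lacking enzyme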
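System: purified recombinant IMP-1 beta-lactamase. Medium: Zinc- and detergent-supplemented HEPES buffer, pH 7.1. Compound: one 5.6 µM dose […]. Schedule: 15 min preincubation plus 25 min reaction at 25 °C. Technique: Epi-absorbance fluorescence, 480 nm excitation, 530 nm emission.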
VIM-2 inhibitor: VIM-2 metallo-beta-lactamase inhibitors, primary screen, biochemical, epi-absorbance readout, Pseudomonas aeruginosa enzyme. AID 1527, 2009. hit rate 0.89% among 290,000. purified VIM-2, nitrocefin hydrolysis, epi-absorbance fluorescence. inhibition, % at 5.6 µM;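 active = inhibition above the mean of all tested compounds plus 3 SD, cutoff set per screening run, cut at about 7.5% in these data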;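 also: red hydrolysis product quenches plate fluorescence so inhibitors raise well fluorescence; 0% = enzyme with DMSO and 100% = DMSO without enzyme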
beta cell repl: inducers of MIN6 beta-cell proliferation, primary screen, ATP luminescence, uHTS | MIN6 cells proliferation, ATPlite luminescence, 48 h; cells starved in 0.2% serum; 100% = growth in 10% serum | proliferation, % at 10 µM | hit rate 0.29% among 330,000 | AID 2380, 2010;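 active = compounds whose signal lies at least 3.5 SD above the mean of all wells on their plate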;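 also: 0% = DMSO-treated cells in low-serum medium and 100% = 10% serum control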
ATG4B inh: ATG4B protease inhibitors, primary screen, biochemical, fluorescence, uHTS. Cysteine protease ATG4B (Homo sapiens), Q9Y4P1. hit rate 0.51% among 340,000. inhibition, % at 8.33 µM. ATG4B cleavage of LC3-PLA2, NBD-HPC fluorescence, 1 h; in the data active = inhibition above about 40%
HKDC1 inh: HKDC1 hexokinase inhibitors, primary screen, biochemical, fluorescence, uHTS | AID 493160, 2011 | Q2TB90 | recombinant HKDC1, G6PDH/diaphorase resazurin coupled fluorescence | inhibition, % at 20 µM | hit rate 0.16% among 340,000;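 active = inhibition above about 35% when tested at 20 µM, limit read from the data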;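 also: plate controls were DMSO wells with enzyme for no effect and DMSO wells lacking enzyme for full effect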
Target sequence (Q2TB90 whole entry, looked up): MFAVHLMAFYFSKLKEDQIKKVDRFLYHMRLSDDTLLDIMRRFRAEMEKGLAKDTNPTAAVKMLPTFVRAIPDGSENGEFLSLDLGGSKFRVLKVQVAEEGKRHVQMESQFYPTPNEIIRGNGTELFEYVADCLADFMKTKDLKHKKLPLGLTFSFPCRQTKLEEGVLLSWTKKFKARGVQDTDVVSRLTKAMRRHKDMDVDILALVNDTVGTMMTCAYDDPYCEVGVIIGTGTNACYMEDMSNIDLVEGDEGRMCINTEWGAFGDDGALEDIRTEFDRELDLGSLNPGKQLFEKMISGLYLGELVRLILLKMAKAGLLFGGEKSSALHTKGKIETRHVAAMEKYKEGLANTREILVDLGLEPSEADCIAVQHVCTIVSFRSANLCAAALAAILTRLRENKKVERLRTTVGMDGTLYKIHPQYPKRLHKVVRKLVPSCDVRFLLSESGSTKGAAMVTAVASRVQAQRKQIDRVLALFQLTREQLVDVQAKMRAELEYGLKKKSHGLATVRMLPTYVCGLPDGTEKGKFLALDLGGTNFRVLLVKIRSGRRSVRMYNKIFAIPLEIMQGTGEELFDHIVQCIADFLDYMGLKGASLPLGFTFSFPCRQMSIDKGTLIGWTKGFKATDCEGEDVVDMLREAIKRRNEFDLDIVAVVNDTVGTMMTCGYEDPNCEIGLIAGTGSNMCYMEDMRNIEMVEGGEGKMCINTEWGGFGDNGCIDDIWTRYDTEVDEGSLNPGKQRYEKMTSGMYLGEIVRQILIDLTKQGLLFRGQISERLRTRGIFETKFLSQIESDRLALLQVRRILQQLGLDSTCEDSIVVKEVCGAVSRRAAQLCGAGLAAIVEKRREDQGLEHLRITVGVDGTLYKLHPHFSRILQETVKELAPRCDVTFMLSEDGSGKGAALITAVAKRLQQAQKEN
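Test system: recombinant HKDC1 (HK5) hexokinase enzyme, produced in-house / Doses: 20 µM test compound, 1% DMSO / Timing: 90 min, room temperature / Detection: G6PDH/diaphorase-coupled fluorescence, 1 mM NADP, 100 µM resazurin, 525/613 nm / Control set: DMSO wells with and without enzyme mix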
IMP-1 inh-2: IMP-1 metallo-beta-lactamase inhibitors, confirmation, selectivity assay for selective VIM-2 inhibitor project, biochemical, epi-absorbance readout, triplicate; AID 1856, 2009; shares compounds with VIM-2 inhibitor; purified IMP-1, nitrocefin hydrolysis, epi-absorbance fluorescence; inhibition, % at 5.6 µM; 1,300 tested, under 10 active; call rule not given here;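 also: 0% = enzyme with vehicle and 100% = vehicle without enzyme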
VIM-2 FRET ctr: VIM-2 inhibitors in FRET format, confirmation, artefact control for selective VIM-2 inhibitor project, biochemical, epi-absorbance artifact exclusion; hit rate 23% among 1,300; AID 1857, 2009; purified VIM-2, CCF2 FRET substrate hydrolysis; shares compounds with VIM-2 inhibitor; inhibition, % at 5.6 µM;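 active = inhibition above the mean of all tested compounds plus 3 SD, cut at about 19% in these data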;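 also: 0% = VIM-2 plus DMSO and 100% = no enzyme wells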
TEM-1 inh: TEM-1 serine beta-lactamase inhibitors, counter-screen for VIM-2 inhibitor project, biochemical, epi-absorbance, HTS; hit rate 3% among 1,300; AID 1866, 2009; inhibition, % at 5.6 µM; Purified TEM-1, nitrocefin hydrolysis, epi-absorbance fluorescence; shares compounds with VIM-2 inhibitor;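 active = inhibition above that campaign's mean inhibition plus 3 SD, cut at about 0.46% in these data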;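 also: 0% = TEM-1 with DMSO and 100% = TEM-1 with 100 µM potassium clavulanate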
VIM-2 confirm 2: VIM-2 metallo-beta-lactamase inhibitors, confirmation, biochemical, epi-absorbance, hits shared with IMP-1 screen; purified VIM-2, nitrocefin hydrolysis; inhibition, % at 5.6 µM; AID 2187, 2009; hit rate 96% among 1,300; shares compounds with VIM-2 inhibitor;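 active = inhibition of the VIM-2 beta-lactamase enzyme above about 11% from the earlier first-round screen, limit read from the data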;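 also: 0% = VIM-2 with DMSO and 100% = buffer wells without enzyme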
* marks the source's active call; other numbers are inactive results; nt = not tested or not shown. This is a sample that favours compounds with a hit; in the whole collection about 2% have one here.

SMILES	PvdQ inh	IMP-1 inh-1	VIM-2 inhibitor	beta cell repl	ATG4B inh	HKDC1 inh	IMP-1 inh-2	VIM-2 FRET ctr	TEM-1 inh	VIM-2 confirm 2
COc1ccc(-c2c(C)nn3c(-c4ccccc4)cc(C)nc23)cc1	-0.7	-3.7	-3.2	-6.5	-8.1	-0.1	nt	nt	nt	nt
S=c1[nH]nc(-c2ccccc2)n1CC1CCCO1 (stereo not drawn)	-0.5	-6.9	29.7*	0.4	1.3	-3.6	-3.0	47.9*	-6.5	31.9*
CCCC[n+]1ccn(-c2nc3ccccc3nc2[N-]S(=O)(=O)c2cccs2)c1	-20.6	-4.6	18.6*	-2.4	-2.2	0.7	-3.2	9.7	-6.5	21.0*
COCC(Cc1ccccc1)NC(=O)Cn1cc(C)c(=O)[nH]c1=O (stereo not drawn)	-8.7	nt	nt	nt	-8.0	-7.5	nt	nt	nt	nt
CCN(CC)S(=O)(=O)c1ccc(N2CCOCC2)c(NC(=S)NC(=O)c2ccco2)c1	-21.2	-1.8	-2.7	0.6	-10.2	-1.5	nt	nt	nt	nt
COc1cc(/C=N/N(C)C2=NS(=O)(=O)c3ccccc32)cc(OC)c1OC	-8.8	-1.9	32.1*	-1.1	1.1	-3.8	-3.1	-2.3	-11.4	34.7*
O=S(Cc1ccc(Cl)cc1)CC(O)(c1ccccc1)c1ccccc1 (stereo not drawn)	-6.2	-1.0	-1.2	-1.6	5.7	1.6	nt	nt	nt	nt
O=C(NCCCN1CCCC1)c1cc2c(Cl)nc3ccccc3c2s1	4.6	0.1	22.4*	-6.0	-9.2	-3.2	-2.0	9.1	-6.6	34.8*
COc1ccc(N2CC(C(=O)N/N=C/c3cc([N+](=O)[O-])ccc3O)CC2=O)cc1 (stereo not drawn)	-12.8	-3.3	-3.1	0.8	11.3	-7.1	nt	nt	nt	nt
Cc1cc(OC(C)C(=O)NCCCn2ccnc2)c2c(C)cc(=O)oc2c1 (stereo not drawn)	-12.6	-1.8	27.8*	1.0	9.6	-9.7	-2.1	-4.1	-2.9	39.1*
COc1cccc(-c2coc3c(C)c4oc(=O)c(CC(=O)O)c(C)c4cc23)c1	-12.4	1.0	15.5*	1.7	9.5	5.3	2.1	2.8	-5.5	29.6*
Cc1cccc2cc(C#N)c(NCCCn3ccnc3)nc12	-6.8	-0.5	0.8	0.3	1.2	-2.3	nt	nt	nt	nt
C=C(c1cccc2ccccc12)P(=O)(O)O	-5.6	-0.4	35.0*	1.9	4.5	-5.7	-3.3	62.5*	-6.3	44.4*
Cc1nn(CCc2n[nH]c(=S)n2-c2ccc(F)cc2)c(C)c1[N+](=O)[O-]	-8.3	-3.2	-1.3	-1.9	0.2	-9.4	nt	nt	nt	nt
CCCCN(C)C(=O)c1cc2c(s1)-c1ccccc1S(=O)(=O)C2	2.2	-1.9	0.9	-0.1	-10.9	-4.8	nt	nt	nt	nt
CCC1Oc2ccc(C)cc2N(CC(=O)N2CCOCC2)C1=O (stereo not drawn)	0.8	-4.0	-6.1	-0.9	-1.8	-1.8	nt	nt	nt	nt
CCN(CC)c1ccc2cc(-c3nc4ccccc4n3C)c(=O)oc2c1	13.9	-0.3	-2.4	nt	-8.3	-2.3	nt	nt	nt	nt
Cc1ccsc1-c1n[nH]c(=S)n1C1CCCCC1	-1.1	-3.6	30.9*	-2.9	10.8	-1.6	-2.8	57.0*	-5.7	41.7*
O=C(c1ccccc1-c1ncc[nH]1)N1CCc2c([nH]c3ccccc23)C1c1ccccn1 (stereo not drawn)	4.6	0.5	-0.3	-2.6	-7.5	-6.3	nt	nt	nt	nt
CCOCCCNC(=O)c1cc2c(=O)n3cccc(C)c3nc2n1C	-3.2	nt	nt	-0.8	1.3	2.1	nt	nt	nt	nt
C=Cn1cc[n+](CC(=O)c2ccc(Cl)c(Cl)c2)c1	-18.2	-3.8	-1.7	0.3	-1.0	-2.3	nt	nt	nt	nt
Fc1ccccc1CNc1ccc(Cl)cc1	8.2	-2.5	-0.1	0.0	33.9	-2.4	nt	nt	nt	nt
COc1ccc(-c2coc3c(C)c4oc(=O)c(CC(=O)O)c(C)c4cc23)cc1	-7.6	2.5	16.2*	-1.8	22.8	17.7	1.7	-3.1	-10.0	22.0*
Cc1nc2ccccc2c2oc(C(=O)NCCN3CCN(C)CC3)cc12	-2.5	-5.6	41.8*	-1.3	-6.3	-6.2	-4.1	0.8	-8.4	53.4*
Cc1ccc(-c2noc(CCCC(=O)NC3CCCCC3)n2)cc1	-19.4	1.8	2.7	-0.2	0.0	-7.5	nt	nt	nt	nt
SMILES	PvdQ inh	IMP-1 inh-1	VIM-2 inhibitor	beta cell repl	ATG4B inh	HKDC1 inh	IMP-1 inh-2	VIM-2 FRET ctr	TEM-1 inh	VIM-2 confirm 2
O=C(O)c1ccccc1C(=O)c1cccc2ccccc12	-11.7	-2.5	30.6*	-1.0	-5.5	-4.1	-3.2	54.4*	-5.0	35.2*
O=C(CSc1cn[nH]n1)Nc1ccccc1C(=O)O	-6.3	-1.5	20.4*	-0.4	0.2	-2.4	-1.9	39.8*	-3.5	22.6*
Cn1ccc(NC(=O)c2ccc([N+](=O)[O-])cc2)n1	4.8	nt	nt	-1.6	3.4	-1.3	nt	nt	nt	nt
O=C1ON(Cc2ccccc2)C(c2ccccc2)N1c1ccccc1 (stereo not drawn)	-15.2	nt	nt	nt	4.4	-2.5	nt	nt	nt	nt
CCSS(=O)(=O)c1cccc2cccnc12	-17.5	-1.7	22.6*	-0.4	-1.6	2.0	-3.6	-6.6	-4.0	28.6*
COc1cc(CCNc2ccc3nnc(-c4ccccc4)n3n2)cc(OC)c1OC	3.4	-2.5	18.6*	-1.7	-2.8	0.9	-1.9	0.5	-0.7	21.9*
Cc1cccn2c(=O)c3cc(C(=O)NCCCOC(C)C)sc3nc12	0.9	-4.9	18.1*	2.2	-0.5	4.5	-1.1	-2.2	-0.5	26.4*
CCCc1cc(C(=O)O)c2ccccc2n1	-4.0	-3.9	-0.5	-3.4	-9.4	-11.0	nt	nt	nt	nt
S=c1[nH]nc(-c2cccnc2)n1C1CCCCC1	10.1	-5.0	16.0*	-0.2	4.1	-5.2	-3.4	44.7*	-8.2	26.2*
CC(C)C(=O)Nc1nnc(CCc2ccccc2)s1	5.3	-4.2	-2.7	-1.8	2.1	-0.6	nt	nt	nt	nt
